Shown are actives, neighbours in structure and some others; about 3.5% of the full set was active somewhere.
DENV2 CPE = DENV2-induced cell death inhibition. DENV2-infected cells, cytopathic effect rescue, plate reader. CPE inhibition, % at 9.99 µM. hit rate 1.7% among 350,000; in the data active = CPE inhibition above about 20%, passing the limit was not always enough; inconclusive = no clear call, values can overlap the other calls; tested in BHK-21 cells
Ecoli rRNA inh = inhibits bacterial ribosomal RNA function over humanized ribosomes; E. coli WT GFP vs humanized-ribosome RFP mutants, fluorescence, 24 h; active compounds read low; DMSO median 0, no signal -100; GFP signal change (wild-type ribosome), % (concentration not given with the values); hit rate 1.6% among 350,000; AID 720706;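 active = significant combined selectivity score with lowered wild-type GFP, culture density cut under 30%, mutant RFP and density less affected; inactive = any of these conditions unmet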
FN deposit inh = fibronectin deposition inhibition | inhibition, % at 12.6 µM | AH1F fibroblasts, Alexa488-fibronectin deposition fluorescence, overnight | hit rate 0.086% among 350,000 | AID 743247;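 active = mean inhibition across replicates of 30% or more, regardless of how many single replicates reach that level; inconclusive = mean under 30% yet at least half of replicates reach 30%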
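Material: AH1F fibroblast monolayer depositing Alexa488-labelled fibronectin into matrix | Input: 10000 AH1F cells/well | Medium: DMEM plus 2% serum, read in PBS | Reagent: Alexa488-fibronectin, 24 nM final in well | Compound dosing: One dose per compound, pinned | Schedule: 1 h adhesion, overnight exposure | Measured by: Fluorescence at 485 nm excitation, 525 nm emission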
PGC1a acetyl inh = PGC1a acetylation modulation, inhibitor mode; hit rate 0.17% among 350,000; inhibition, % at 15.6 µM; AID 651687; U2OS PGC1a acetylation, AlphaScreen anti-acetyl-lysine; with virally co-expressed GCN5 acetyltransferase;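 active = every replicate shows inhibition of at least 40%; inconclusive = mean inhibition at least 40% but some replicate below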
Env fusion inh = HIV envelope-mediated fusion inhibition; HeLa-JRFL Env/CEM21 cell fusion, luciferase; inhibition, % at 12.3 µM; hit rate 1.1% among 360,000;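 active = mean replicate inhibition score of at least 50 and every replicate individually at or above 50; inconclusive = only one of the two criteria met; inactive = mean below 50 and not all replicates reaching 50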
PglD DTNB = blocks C. jejuni PglD acetyltransferase activity; purified PglD enzyme, DTNB colorimetric CoA detection; inhibition, % at 12.5 µM; hit rate 0.098% among 360,000; in the data active = inhibition above about 16%, passing the limit was not always enough; inconclusive = no clear call, values can overlap the other calls
Each line names hits and unclear results; the compound was inactive in the other large screens; [ ] = another dose, or the depositor's remark.

CCOC(=O)CSc1[nH]c2cc(OC)ccc2c1[N+](=O)[O-]	DENV2 CPE 24 (no result: PglD DTNB)
CC(C)c1cn(CC[C@@H]2CC[C@@H](NS(=O)(=O)c3ccc(F)cc3)[C@H](CO)O2)nn1	none
CC(=O)N[C@H]1CC[C@H](CC(=O)NCc2ccc(Cl)cc2)O[C@H]1CO	PglD DTNB 17 (no result: FN deposit inh)
CC=Cc1ccc2n(c1=O)C[C@@H]1[C@@H](CO)[C@H](C(=O)N3CCN(C)CC3)N(Cc3ccccc3F)[C@H]21 (mixture of isomers)	none (no result: FN deposit inh, Env fusion inh)
O=C(Nc1ccc2snnc2c1)N1CCOCC1	none (no result: DENV2 CPE, Ecoli rRNA inh, FN deposit inh, PGC1a acetyl inh, Env fusion inh)
CCC1CCCCN1S(=O)(=O)c1ccc(NC(=O)c2nc(S(C)(=O)=O)ncc2Cl)cc1 (stereo not given)	Ecoli rRNA inh -29, FN deposit inh 39 (no result: PGC1a acetyl inh)
O=C(Nc1ccc(Cl)c(Cl)c1)N[C@@H]1CC[C@H](CCn2cc(C3CCCCC3)nn2)O[C@H]1CO	Ecoli rRNA inh -46
COCC(=O)N1CC(=O)N2[C@H](CO)[C@H](c3ccc(C#Cc4cccc(OC)c4)cc3)[C@H]2C1	none (no result: FN deposit inh, Env fusion inh, PglD DTNB)
COc1ccccc1-c1ccc2c(c1)C(C)(Cc1ccc(Cl)c(Cl)c1)C(=O)N2 (stereo not given)	DENV2 CPE inconclusive, Env fusion inh 100
CCOc1ccc(NC(=O)NCc2ccccn2)cc1	Env fusion inh 58 (no result: PGC1a acetyl inh)
CN1Cc2c(N3CCOCC3)nc3sc(C(=O)c4ccccc4)c(N)c3c2CC1(C)C	Ecoli rRNA inh -36.2 (no result: PGC1a acetyl inh, PglD DTNB)
COCC(=O)Nc1ccc2c(c1)C(=O)N(C)[C@H]1CC[C@@H](CC(=O)NCc3ccccc3)O[C@H]1CO2	none
Cc1nc2ccn(Cc3ccccc3)c(=O)c2cc1C(=O)N1CCN(c2ccccc2)CC1	DENV2 CPE 26
Cc1cc(C)n2c(NC3CCCCC3)c(-c3ccccn3)nc2n1	DENV2 CPE 29 (no result: PGC1a acetyl inh, PglD DTNB)
CC1=CC(=O)[C@@H](OC(=O)Nc2ccc(C)cc2)[C@@H](c2ccccc2Br)N1C	none
O=C(C[C@H]1C=C[C@@H](NC(=O)c2ccc3c(c2)OCO3)[C@@H](CO)O1)NCc1ccc(F)cc1	none (no result: PGC1a acetyl inh, Env fusion inh, PglD DTNB)
COc1ccc2cc(C=NS(=O)(=O)c3ccc(C)cc3)n(C)c2c1	Env fusion inh 59 (no result: DENV2 CPE, Ecoli rRNA inh)
CC(C)[C@H](NC(=O)C1CC1)C(=O)N1CCC[C@H]1C(=O)NCCc1ccccc1Cl	DENV2 CPE 29 (no result: PGC1a acetyl inh, PglD DTNB)
COCCNC(=O)c1cc(-c2ccccc2)n(Cc2cc(C)no2)n1	DENV2 CPE 22
CC1=CC2=NC(=O)/C(=C\c3cccn3CCOc3ccc(C)c(C)c3)C(=N)N2O1	none (no result: DENV2 CPE, Ecoli rRNA inh, PGC1a acetyl inh)
CC1(C(=O)NCc2ccccc2)CN(S(C)(=O)=O)CC(=O)N1CCc1ccccc1 (stereo not given)	none (no result: Ecoli rRNA inh, PGC1a acetyl inh, PglD DTNB)
CC(C)NC(=O)N(C)C[C@@H]1Oc2c(cccc2N(C)C)C(=O)N([C@@H](C)CO)C[C@@H]1C	none (no result: FN deposit inh)
C[C@H]1CN([C@@H](C)CO)C(=O)c2cccc(NC(=O)C3CCCCC3)c2O[C@H]1CN(C)Cc1ccc(Cl)c(Cl)c1	none (no result: Env fusion inh)
Cc1ccc(N=Nc2cc(C)ccc2N)cc1	Ecoli rRNA inh -53 (no result: PglD DTNB)
COc1ccc2c3c(n(C)c2c1)[C@@H](CO)N(Cc1ccccc1OC)CC31CN(C)C1	none (no result: Env fusion inh, PglD DTNB)
Nc1cc(Cl)ccc1Oc1ccc2ccccc2c1	Ecoli rRNA inh -24 (no result: FN deposit inh, Env fusion inh, PglD DTNB)
CNC(=O)C[C@@H]1CC[C@@H]2[C@H](COc3ccc(NC(=O)NC(C)C)cc3C(=O)N2C)O1	none
COc1ccc2c3c(n(C)c2c1)[C@H](CO)N(Cc1cccc(Cl)c1)CC31CN(C(C)=O)C1	none (no result: FN deposit inh, Env fusion inh, PglD DTNB)
C[C@H](O)[C@@H]1CN2CCc3c([nH]c4c(-c5ccccc5)cccc34)[C@@H]2C[C@@H]1N(C)C(=S)NCCc1ccccc1	Ecoli rRNA inh -30 (no result: PGC1a acetyl inh, PglD DTNB)
O=C(C[C@H]1C=C[C@@H](NC(=O)Nc2ccccc2F)[C@@H](CO)O1)NCc1ccc(Cl)cc1	Env fusion inh 72[16.7 µM] (no result: FN deposit inh)
C[C@@H]1CCCCO[C@@H](CN(C)CC2CCCCC2)[C@@H](C)CN([C@@H](C)CO)C(=O)c2cc(NC(=O)Nc3cccc4ccccc34)ccc2O1	none (no result: FN deposit inh)
CNC[C@@H]1Oc2ncc(/C=C/c3ccccc3)cc2C(=O)N([C@@H](C)CO)C[C@@H]1C	none (no result: FN deposit inh, Env fusion inh)
CN(C)C(=O)C[C@@H]1CC[C@H]2[C@@H](COC[C@@H](O)CN2CC2CCCC2)O1	none (no result: Env fusion inh)
COCC(=O)N1CC(=O)N2[C@H](CO)[C@H](c3ccc(C#Cc4cccc(OC)c4)cc3)[C@@H]2C1	DENV2 CPE 40 (no result: FN deposit inh, Env fusion inh, PglD DTNB)
COc1ccc(CNC(NC(=O)c2ccccc2)(C(F)(F)F)C(F)(F)F)cc1	Ecoli rRNA inh -19 (no result: PGC1a acetyl inh, PglD DTNB)
CN(c1cccnc1)c1ccc(NC(=O)Cc2cn(Cc3ccccc3)c3ccccc23)cc1Br	none (no result: PGC1a acetyl inh, PglD DTNB)
Oc1ccccc1C=Nc1cccc2ccccc12	none
CC(C)CC(COCc1cccc(Cl)c1)N1CCN(C(=O)c2cccc(C(F)(F)F)c2)CCC1=O (stereo not given)	Env fusion inh 76 (no result: DENV2 CPE)
CCOC(=O)N(O)c1ccc(C=Cc2ccccc2)cc1	PGC1a acetyl inh 49 (no result: PglD DTNB)
Cc1cccc(CN2CCN(CC(=O)NCCCN3CCN(c4ccc(F)cc4)CC3)C2=O)c1	Env fusion inh 59 (no result: DENV2 CPE, Ecoli rRNA inh, FN deposit inh)
O=Cc1c(OCc2ccccc2)ccc2ccccc12	Ecoli rRNA inh -37
COc1cccc(/C=N/NC(=O)CNC(=O)COc2cccc(C)c2)c1O	none (no result: PGC1a acetyl inh, PglD DTNB)
O=C(Nc1ccc(S(=O)(=O)NCc2cccnc2)cc1)c1ccco1	Env fusion inh 65 (no result: DENV2 CPE, Ecoli rRNA inh)
COC(=O)c1c(-c2ccc(OC)cc2)sc2cc(OC)c(OC)cc12	Ecoli rRNA inh -24 (no result: PGC1a acetyl inh)
CCCNC(=O)Nc1ccc2c(c1)C(=O)N(C)[C@H]1CC[C@H](CC(=O)NCCCN(C)C)O[C@H]1CO2	none (no result: Env fusion inh)
O=C(NC1CCCCCC1)c1cc2ccccc2oc1=O	Ecoli rRNA inh -24
Cc1ccc(-n2sc3ccccc3c2=O)cc1S(=O)(=O)N1CCCCC1	PglD DTNB 22 (no result: PGC1a acetyl inh)
CC(/C=N/NC(=O)c1cc(-c2cccn2C)n[nH]1)=C\c1ccccc1	Ecoli rRNA inh -40.4
CCN1C(=O)S/C(=C/c2ccc(Sc3nc4ccccc4[nH]3)o2)C1=O	Ecoli rRNA inh -23, Env fusion inh 62
O=C(C[C@H]1C=C[C@H](NC(=O)Nc2ccccc2F)[C@H](CO)O1)NCc1ccc(Cl)cc1	none (no result: FN deposit inh)
NNC(=S)NC1CC2CC1C1C=CCC21 (stereo not given)	Ecoli rRNA inh -21 (no result: PGC1a acetyl inh)
CN(Cc1cnc2nc(N)nc(N)c2n1)c1ccc(C(=O)NC(CCC(=O)O)C(=O)O)c2ccccc12 (stereo not given)	Env fusion inh 64 (no result: PglD DTNB)
O=C(C1CCC1)N1CC[C@@H]2[C@H]1c1cc(-c3cccc(F)c3)ccc1N[C@@H]2CO	none (no result: DENV2 CPE, Env fusion inh)
CN1CCN(C(=O)C[C@H]2CC[C@H]3[C@@H](COC[C@@H](O)CN3C(=O)Cc3ccccc3)O2)CC1	none
COc1ccccc1S(=O)(=O)Nc1ccc2c(c1)OC[C@H](C)NC[C@H](C)[C@H](OC)CN(C)C2=O	none
COc1ccc(NC(=O)Nc2ccc3c(c2)CC(=O)N([C@@H](C)CO)C[C@@H](C)[C@@H](CN(C)C(=O)Nc2c(C)noc2C)O3)cc1	none (no result: FN deposit inh)
